This series in a line: Toxicity liver stage against HepG2, at 10uM. Particulars: human, HepG2-A16-CD81EGFP cells; read-out: INHIBITION
In kind it is cell-based. The arrangement: test concentration 10 uM, cell line HepG2-A16-CD81EGFP. A digest of the protocol: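 Uninfected HepG2-A16-CD81EGFP cells, 3 × 10^3 per well, 1536-well, plated on prespotted compound at 10 μM final, parasite-free screening media added to match infected plates; puromycin 10 μM positive, DMSO 0.5% negative; run in parallel with 48 h PbLuc assay at 37 °C, 5% CO2; viability by CellTiter-Glo luminescence, normalized to controls.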
`Cc1cccc(O[C@H]2COCCN(C3CCOCC3)C2)n1`: the cytotoxicity at 10 µM is 9.09%.

As for `CCN(CC)C1(Cc2cc(CC(C)C)on2)COC1`, the cytotoxicity at 10 µM was 2.23%.

Take `CO[C@H]1COCCN(C(=O)c2ccc(C#N)cc2)C1`: the cytotoxicity at 10 µM stood at 4.94%.

As for `CC(=O)c1ccc(N2CCN(C(=O)c3cnn4c3OCCC4)CC2)cc1`, the cytotoxicity at 10 µM worked out at 8.44%.

`CCOC1CC2(CCN(C(=O)COC)CC2)c2cc(C)ccc21` (stereo not given): the cytotoxicity at 10 µM is -142%.

`CC(=O)N1Cc2nccn2CC(CNC(=O)c2ccnnc2)C1` (stereo not given): the cytotoxicity at 10 µM is -138%.

Consider `COC[C@]12COC[C@H]1CN(Cc1cccnc1OC)C2`, for which the cytotoxicity at 10 µM is -9.83%.

For the molecule `CCS(=O)(=O)Nc1ccc2oc(C)c(C(=O)OC)c2c1`, the cytotoxicity at 10 µM was found to be 5.87%.

As to `CCN1CCN(C(=O)Cn2ncc3c2c(C)nn3C(C)C)CC1`, the cytotoxicity at 10 µM was found to be 6.5%.

Consider `CCn1nc(C)c2nnn(CC(=O)Nc3cccc(F)c3)c(=O)c21`, for which the cytotoxicity at 10 µM was 8.44%.

On to `O=C(CCn1ccnc1)N1CCC(c2nnc(-c3ccccn3)o2)CC1`, for which the cytotoxicity at 10 µM amounted to 3.29%.

Turning to `O=S(=O)(N1CCOCC1)N1CCCC(c2ccccn2)C1` (stereo not given), the cytotoxicity at 10 µM came to 2.23%.

Consider `COCC(=O)N1CCCC(C(=O)c2cnn(-c3ccc(F)cc3)c2N)C1` (stereo not given), for which the cytotoxicity at 10 µM stood at 9.71%.

As for `O[C@H]1CN(Cc2cc3ccccc3o2)CC[C@@]12CCCO2`, the cytotoxicity at 10 µM was -21.9%.

Take `Cc1cc(C)nc(C2CCN(C(=O)c3cncnc3C)C2)n1` (stereo not given): the cytotoxicity at 10 µM amounted to 5.16%.

As to `Cc1ccc2c(c1)C(=O)NCC1(CCN(C(=O)c3scnc3C)CC1)O2`, the cytotoxicity at 10 µM was -17.3%.

In the case of `CC(C)N1CCC(Cc2cncc(-c3ccccc3C(=O)O)n2)C1` (stereo not given), the cytotoxicity at 10 µM was -10%.

Regarding `CC(=O)N1CCCCC1c1nc(C)cc(-c2ccccc2C(=O)O)n1` (stereo not given), the cytotoxicity at 10 µM was -12.8%.

In the case of `Cc1nc(C2CCN(C(=O)c3ccnn3C)CC2)c2sccn12`, the cytotoxicity at 10 µM is -10.7%.

In the case of `Cc1cccnc1CN1CCC2(CC(Nc3ccncn3)C2)C1` (stereo not given), the cytotoxicity at 10 µM is -6.36%.

Consider `CN(c1ccncn1)C1CC2(CCN(C(=O)c3cccn3C)C2)C1` (stereo not given), for which the cytotoxicity at 10 µM was -8.05%.

In the case of `CC(C)N1CCC(c2cc(C(F)(F)F)n3ccnc3n2)CC1`, the cytotoxicity at 10 µM is -16.2%.

For the molecule `C[C@]1(O)CN(Cc2ccc(C(=O)O)cc2)CC[C@@H]1Oc1cccc(F)c1`, the cytotoxicity at 10 µM is -6.66%.

In the case of `CC(C)NC(=O)CN(C)C(=O)c1c(Cl)c2ccccc2n1C`, the cytotoxicity at 10 µM came out at 5.26%.

Consider `COCCNC(=O)c1ccc(NCc2csc(C)n2)cc1Cl`, for which the cytotoxicity at 10 µM was determined as 6.81%.

As to `COC(=O)C1CN(Cc2ccn(-c3ccc(F)cc3)n2)C[C@@H](C)O1` (stereo not given in full), the cytotoxicity at 10 µM was -4.52%.

Turning to `Cc1ccc(N2CCCC(N(C)Cc3cc(C)on3)C2)nn1` (stereo not given), the cytotoxicity at 10 µM was 17.5%.

Regarding `CCCNC(=O)Cn1cc(C#N)c(=O)c2cc(Br)ccc21`, the cytotoxicity at 10 µM is -0.842%.

For `Cc1n[nH]c(C2CN(C(=O)c3ccoc3C)CCO2)n1` (stereo not given), the cytotoxicity at 10 µM was -22.4%.

Take `COc1c(C2CCCN2C(=O)c2ccoc2)c(C)nn1C` (stereo not given): the cytotoxicity at 10 µM was 4%.

Regarding `CC(C)c1nnc(CNc2ccc(SC(F)(F)F)cc2)o1`, the cytotoxicity at 10 µM is 11.5%.

In the case of `Cc1cccc(C)c1CNC1(CCO)CCOCC1`, the cytotoxicity at 10 µM worked out at 1.93%.

Take `CCC(CC)(CC(=O)OC)NC(=O)Nc1nnc(-c2ccccn2)s1`: the cytotoxicity at 10 µM is -8.68%.

Regarding `CC(C)Oc1cccc(CNC(=O)N2CCC(N3CC=CC3)C2)c1` (stereo not given), the cytotoxicity at 10 µM is 0.477%.

As to `Fc1ccc(-c2ccc(CNC3CCc4ncnn4C3)o2)cc1` (stereo not given), the cytotoxicity at 10 µM is -7.62%.

As to `CCCS(=O)(=O)CC(=O)N1CCN(CC2CC2)c2ccccc21`, the cytotoxicity at 10 µM is -7.44%.

`CSCCC(NC(=O)c1ccccc1)C(=O)N(C)Cc1ccsc1` (stereo not given): the cytotoxicity at 10 µM amounted to 7.17%.

Turning to `CC(NC(=O)C1CC1)C(=O)N(C)Cc1ccsc1` (stereo not given), the cytotoxicity at 10 µM was determined as 3.64%.

In the case of `O=C(CCc1ccsc1)N1CCC(C(=O)O)(c2ccccc2)CC1`, the cytotoxicity at 10 µM was determined as 12.4%.

As for `Cc1cccc(NS(=O)(=O)c2ccc(C#N)nc2)c1C#N`, the cytotoxicity at 10 µM stood at 0.0489%.

On to `Cc1cccc(C(C)(C)CNC(=O)CN(C)S(=O)(=O)c2cccnc2)c1`, for which the cytotoxicity at 10 µM came to 7.41%.

For the molecule `CN(C)c1cccc(CNC(=O)Nc2cc(C#N)ccc2Cl)n1`, the cytotoxicity at 10 µM amounted to 21.6%.

On to `Cc1ccc2cccc(S(=O)(=O)N(C)CC3CCN(C)C3)c2n1` (stereo not given), for which the cytotoxicity at 10 µM is 1.5%.

Consider `O=C(c1cnc2[nH]c(=O)[nH]c(=O)c2c1)N1CCCC1C1CCCC1` (stereo not given), for which the cytotoxicity at 10 µM came out at 6.22%.

For `CC(NC1(CNC(=O)C(C)(C)C#N)CCOCC1)c1ccccc1` (stereo not given), the cytotoxicity at 10 µM came to 7.35%.

For the molecule `COC(=O)CCN1CCCC1c1cccc2c1OCCO2` (stereo not given), the cytotoxicity at 10 µM is 17.7%.

For the molecule `Cc1cc(C)n(CCCNC(=O)[C@@H](C)NC(=O)OC(C)(C)C)n1`, the cytotoxicity at 10 µM is -8%.

Take `Cc1nc(C)c(C(=O)N2CCCC2c2nnc3n2CCCCC3)s1` (stereo not given): the cytotoxicity at 10 µM was -2.62%.

`Cn1ccnc1CC1CCCN(C(=O)Nc2cccn(C)c2=O)C1` (stereo not given): the cytotoxicity at 10 µM was -4.79%.

For `CC(=O)NCC(=O)N1C[C@@H](C)[C@@]2(CCN(c3ccsc3)C2=O)C1`, the cytotoxicity at 10 µM was -74.7%.

For the molecule `OCCNc1nccc(-c2c[nH]nc2-c2cccnc2)n1`, the cytotoxicity at 10 µM is -8.22%.

In the case of `COc1ccc(OC)c(-n2cnnc2C)c1`, the cytotoxicity at 10 µM was 1.24%.

Regarding `Cc1cccc(-n2cc(CNc3ncnc4c3CCNCC4)cn2)c1`, the cytotoxicity at 10 µM turned out to be 3.96%.

In the case of `CSCC[C@@H](CO)n1ccnc1-c1ccc(C)o1`, the cytotoxicity at 10 µM amounted to 7.02%.

In the case of `COc1ccc(CN2CCn3cncc3C2)cc1Cn1cncn1`, the cytotoxicity at 10 µM was determined as 7.55%.

Take `O=C(c1cccc(Cl)c1)C1CCCN(c2nnc(C3CCC3)o2)C1` (stereo not given): the cytotoxicity at 10 µM was 0.409%.

As to `Cc1ncsc1CN1CCN(C)C2(CCC(=O)N(CCO)CC2)C1` (stereo not given), the cytotoxicity at 10 µM was -9.8%.

`CCC[C@@H]1CN(C(=O)c2c(F)ccc(C)c2Cl)C[C@H]1C(=O)O`: the cytotoxicity at 10 µM is -4.39%.

As for `CC(C)=CCN1CCN(Cc2nc3ccccc3[nH]2)[C@H]2CS(=O)(=O)C[C@H]21`, the cytotoxicity at 10 µM was -132%.

Turning to `COC(=O)N1CCCCC1C(=O)N1CCCN(c2ccnc(C)c2)CC1` (stereo not given), the cytotoxicity at 10 µM was -3.76%.

Take `CN(CCCC1CCCO1)S(=O)(=O)NCc1ccccc1` (stereo not given): the cytotoxicity at 10 µM was determined as 2.2%.

For the molecule `CCN(CC1CCCN(CCc2cccc(OC)c2)C1)C(=O)CN(C)C` (stereo not given), the cytotoxicity at 10 µM was found to be 9.05%.

For the molecule `CSc1nccc(NCc2cc3n(n2)CCCN(C(=O)C2CCC2)C3)n1`, the cytotoxicity at 10 µM is -118%.

As for `Cc1cc(N2CCC3(CCCN(CCO)C3=O)C2)nc2cc(Cl)ccc12` (stereo not given), the cytotoxicity at 10 µM came out at 3.72%.

For `CCc1nc(NC2CCCN(C(=O)C3CC3)C2)c2cnn(C)c2n1` (stereo not given), the cytotoxicity at 10 µM is -1.05%.

With `Cc1cc(C)n(CC(C)NC2CCN(Cc3cccnc3)CC2)n1` (stereo not given), the cytotoxicity at 10 µM is 2.45%.

`O=C(O)c1cccc(CC2CCN(c3ncccn3)CC2)c1`: the cytotoxicity at 10 µM was -134%.

As for `Cc1nnc(CN(C)Cc2ccc(C(=O)Nc3sccc3C#N)cc2)o1`, the cytotoxicity at 10 µM was -6.88%.

Consider `Cc1cc(NCCNc2ncccc2C)n2nc(C)cc2n1`, for which the cytotoxicity at 10 µM stood at 2.41%.

As for `CS(=O)(=O)N(Cc1ccon1)c1ccc(F)cc1`, the cytotoxicity at 10 µM was 2.24%.

As for `CC(C)Nc1cc(N2CCC(n3cc(C4CCCC4)nn3)CC2)ncn1`, the cytotoxicity at 10 µM turned out to be 7.81%.

On to `CNC(=O)c1noc(Cn2ncc3ccccc3c2=O)n1`, for which the cytotoxicity at 10 µM was -5.35%.

With `CC(C)NS(=O)(=O)c1cc(C(=O)O)cc(-c2ccc(CN(C)C)cc2)c1`, the cytotoxicity at 10 µM came to 13.3%.

Regarding `CCSc1ncc(Cl)c(C(=O)NC(CCSC)C(=O)O)n1` (stereo not given), the cytotoxicity at 10 µM was -8.91%.

Turning to `CCC(NC(=O)c1nn(C)cc1C(=O)O)c1ccccc1` (stereo not given), the cytotoxicity at 10 µM is -7.41%.

`Cc1nnc(NCc2ccccc2S(=O)(=O)N(C)C)c(C#N)c1C`: the cytotoxicity at 10 µM was -8.51%.

Take `Cc1cccc(OCCCNC(=O)NC(C)c2nncn2C)c1` (stereo not given): the cytotoxicity at 10 µM was -7.5%.

As to `Cc1cc(NC(=O)CN(C)C2CCCN(c3cccnn3)C2)n(C)n1` (stereo not given), the cytotoxicity at 10 µM was -12.4%.

Regarding `CN1CCC(NC(=O)NCCNc2ccccn2)CC1`, the cytotoxicity at 10 µM is -1.72%.

On to `Cc1cc(C2CCCN(CCCS(=O)(=O)c3ccccc3)C2)n[nH]1` (stereo not given), for which the cytotoxicity at 10 µM is -7.64%.

With `Cn1cnnc1C1CCCN(C(=O)c2cc(Cl)c3c(c2)OCO3)C1` (stereo not given), the cytotoxicity at 10 µM was -1.08%.

In the case of `Cc1cc(CN(C)C(=O)c2ccc(C(F)(F)F)nc2)no1`, the cytotoxicity at 10 µM was 2.05%.

With `Cc1cc(C)c(CNC(=O)N2CCCC2c2cccn2C)c(=O)[nH]1` (stereo not given), the cytotoxicity at 10 µM was -2.82%.

For the molecule `Cc1nc2ccccc2nc1CN1CCCC1c1c(C)nn(C)c1C` (stereo not given), the cytotoxicity at 10 µM was -1.78%.

In the case of `Cc1cccnc1[C@]1(O)CC[C@H]2CN(Cc3cccc(Cl)c3Cl)C[C@H]21`, the cytotoxicity at 10 µM is -5.86%.

With `O=C(N1CCOCC1)N1CCc2ncc(CN3CCCCC3)n2CC1`, the cytotoxicity at 10 µM was -87.7%.

For `Cc1cc(F)ccc1C(=O)N1C[C@@H]2COC[C@]2(CN(C)C)C1`, the cytotoxicity at 10 µM is -142%.

For `NCCCNS(=O)(=O)Cc1ccc(Br)cc1`, the cytotoxicity at 10 µM was -0.447%.

In the case of `Cc1occc1C(=O)N1C[C@@H]2OCCN(C(C)C)[C@@H]2C1`, the cytotoxicity at 10 µM was -73.4%.

Take `CN(C)C[C@@H]1CCC[C@@H]2CN(c3ncccn3)C[C@@H]21`: the cytotoxicity at 10 µM worked out at 5.85%.

Consider `O=C(c1cscn1)N1CCC2(CN(Cc3nccs3)C2)C1`, for which the cytotoxicity at 10 µM was -72.6%.

Consider `O=C1[C@H]2CN(Cc3ccncc3)C[C@H]2CN1c1ccsc1`, for which the cytotoxicity at 10 µM was -81.1%.

Consider `Cc1nc(CN2C[C@@H]3CN(C(=O)c4cccn4C)C[C@@H]3C2)cs1`, for which the cytotoxicity at 10 µM was determined as 0.346%.

In the case of `Cc1ccc(CN2C[C@@H]3C[C@H](C(=O)NCC4CC4)N(C)[C@@H]3C2)o1`, the cytotoxicity at 10 µM is -3.63%.

For the molecule `CSc1nc(N)c2c(n1)N=C1COC(=O)C1C2c1cccc(Cl)c1` (stereo not given), the cytotoxicity at 10 µM came out at 37.5%.

For the origin of these results see ChEMBL document CHEMBL4513216, “Probing the Open Global Health Chemical Diversity Library for Multistage-Active Starting Points for Next-Generation Antimalarials” (ACS Infect Dis, 2020).
